Data: ChEMBL document CHEMBL1127672, “Synthesis and biological evaluation of 2',3'-dideoxy-L-pyrimidine nucleosides as potential antiviral agents against human immunodeficiency virus (HIV) and hepatitis B virus (HBV)” (J Med Chem, 1994)

What was measured:
[1] = test system: Hepatoma cell line; test: The compound was tested for antiviral activity against Hepatitis B virus in human hepatoma cells.; assay type: functional; details: read-out: ED50 (the source's name)
How it was run: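 HBV-carrying human hepatoma 2.2.15 cells, six-day-old cultures in MEM with Earle's salts and 10% FBS, given varying drug concentrations for 3 days, medium renewed with same drug for a further 3 days; virions in harvested medium PEG-precipitated, viral DNA measured by Southern analysis against untreated controls; ED50 = 50% inhibition.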

[2] = test system: MT2; test: The compound was tested for antiviral activity against HIV-1 in MT-2 cells; assay type: functional, Homo sapiens; details: read-out: ED50 (the source's name)
How it was run: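 MT-2 cells (1 × 10^4/well, triplicate) in RPMI 1640 with 10% dialysed FBS infected with HIV-1 HTLV-IIIB at 0.1 TCID50/cell (0.01 for one compound), immediately added to serial drug dilutions; after 5 days, MTT read at A595; % protection versus infected and uninfected no-drug controls; ED50 from log plots.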

[3] = test system: CCRF-CEM; test: In vitro cytotoxicity against human CCRF-CEM T-lymphoblastic leukemia cells was determined; assay type: functional, cell-based
How it was run: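 CCRF-CEM suspension cultures in RPMI 1640 plus 10% horse serum, 37 °C, 5% CO2; exponential-phase cells at 2 × 10^4 cells/mL given various concentrations; cell numbers counted after 3 days versus drug-free control; 50% value read from plot of cell number against concentration.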

[4] = test system: CCRF-CEM; test: Concentration of compound required to inhibit the synthesis of mitochondrial DNA (mt DNA) in human CCRF-CEM T-lymphoblastic leukemia cells; assay type: functional, cell-based
How it was run: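 CEM cells exposed to varying drug concentrations, collected, washed in PBS, lysed in 10 mM Tris-HCl pH 7.0 by freeze-thaw; RNase A (10 μg/mL final) then proteinase K for 1 h; DNA blotted onto nylon after NaI addition and boiling 10 min. IC50 = concentration inhibiting mt DNA synthesis by 50%.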

[5] = Homo sapiens, Hepatoma cell line

| SMILES | EC50 [1, 5] | EC50 ([2]; Homo sapiens, MT2) | IC50 ([3]; Homo sapiens, CCRF-CEM) | EC50 [1] | EC50 [2] | IC50 ([3]; ccrf-cem) | IC50 ([4]; ccrf-cem) | IC50 ([4]; Homo sapiens, CCRF-CEM) |
| --- | --- | --- | --- | --- | --- | --- | --- | --- |
| O=c1[nH]c(=O)n(C2CCC(CO)O2)cc1F (stereo not drawn) | > 10000 nM | > 100 µM | > 100 µM |  |  |  |  |  |
| Cc1cn([C@@H]2CC[C@H](CO)O2)c(=O)[nH]c1=O | > 10000 nM | > 100 µM |  |  |  |  |  |  |
| Nc1nc(=O)n([C@H]2CC[C@H](CO)O2)cc1F | 500 nM | 6 µM | > 100 µM |  |  |  |  |  |
| O=c1ccn(C2CCC(CO)O2)c(=O)[nH]1 (stereo not drawn) | > 100000 nM | > 100 µM | > 100 µM |  |  |  |  |  |
| Nc1nc(=O)n([C@@H]2CC[C@H](CO)O2)cc1F (stereo in doubt; form 1) |  |  |  | 10000 nM | 2 µM | 2 µM |  |  |
| Nc1ccn([C@H]2CC[C@@H](CO)O2)c(=O)n1 (stereo in doubt; form 1) [ZALCITABINE] |  |  |  | 2800 nM | 1.5 µM | 28 µM | 0.022 µM |  |
| Nc1nc(=O)n([C@@H]2CC[C@H](CO)O2)cc1F (stereo in doubt; form 2) |  |  |  | 10 nM | 0.5 µM | 67 µM |  | > 100 µM |
| Nc1ccn([C@H]2CC[C@@H](CO)O2)c(=O)n1 (stereo in doubt; form 2) [ZALCITABINE] |  |  |  | 5000 nM | > 100 µM |  |  |  |
| Nc1ccn([C@H]2CC[C@@H](CO)O2)c(=O)n1 (stereo in doubt; form 3) [ZALCITABINE] |  |  |  | 10 nM | 5 µM | 70 µM | > 100 µM |  |
